{
  "source": "paper PMC11056977",
  "about": "(Journal of Medicinal Chemistry, 2024)",
  "key": {"BRD4": {"system": "BRD4", "test": "Immunoblotting of BRD4 protein", "format": "cell-based", "settings": "MCF7 cells, MZ1 1 μM, 24 h, compared with TAT-PiET-PROTAC 10 μM"}, "[1]": {"system": "tamoxifen-resistant MCF7 cells", "test": "Cell proliferation and colony formation, tamoxifen-resistant MCF7", "format": "cell-based", "settings": "peptide inhibitors 10 μM, tamoxifen 3 μM, cell proliferation and colony formation assay", "how_it_was_run": "(§1)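 Resistant lines (MCF7 in DMEM; T47D in RPMI-1640; 10% FBS, 37 °C, 5% CO2) given peptide inhibitor 10 μM and tamoxifen 3 μM, alone or combined. Proliferation: 2 × 10^3 cells/well for the days indicated, then tetrazolium (CellTiter 96 Aqueous One) reagent for 1 h at 37 °C and absorbance at 490 nm. Colonies: 1 × 10^3 cells/well for 2 weeks, crystal violet stain dissolved in 10% acetic acid, read at 590 nm.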"}, "[2]": {"system": "tamoxifen-resistant T47D cells", "test": "Cell proliferation and colony formation, tamoxifen-resistant T47D", "format": "cell-based", "settings": "peptide inhibitors 10 μM, tamoxifen 3 μM, cell proliferation and colony formation assay", "how_it_was_run": "as §1"}, "[3]": {"system": "c-Myc, N-myc, CCND1 expression in MDA-MB-231 cells", "test": "RT-qPCR and immunoblotting of BRD4/JMJD6 target genes, MDA-MB-231 cells", "format": "cell-based", "settings": "10 μM 6 h in cells; xenograft tumor samples; RT-qPCR"}, "[4]": {"system": "MDA-MB-231 cell-derived xenografts", "test": "MDA-MB-231 cell-derived xenograft mouse model", "format": "in vivo, BALB/c nude mice", "settings": "tumor samples, 25 mg/kg ip every 2 days", "how_it_was_run": "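Female BALB/c nude mice (4–6 weeks) were implanted subcutaneously with 5 × 10^6 MDA-MB-231 cells in PBS and randomized at ~50 mm3. Peptide in normal saline was given at 25 mg/kg i.p. every 2 days. Tumours were analysed by RT-qPCR for c-Myc, N-myc and CCND1 (three biological repeats).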"}, "[5]": {"system": "c-Myc, N-myc, CCND1 expression in MCF7 cells", "test": "RT-qPCR and immunoblotting of BRD4/JMJD6 target genes, MCF7 cells", "format": "cell-based", "settings": "10 μM 6 h in cells; xenograft tumor samples; RT-qPCR"}, "[6]": {"system": "MCF7 cell-derived xenografts", "test": "MCF7 cell-derived xenograft mouse model", "format": "in vivo, BALB/c nude mice", "settings": "tumor samples, 25 mg/kg ip every 2 days", "how_it_was_run": "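Female BALB/c nude mice (4–6 weeks) implanted subcutaneously with 5 × 10^6 MCF7 cells in PBS, with estrogen (E2, 10–2 M) brushed on every 2 days. Randomized at ~50 mm3 tumor volume. Test peptide was given in normal saline, 25 mg/kg i.p., every 2 days. Tumor lysates (Tris-HCl pH 7.4, NaCl, EDTA, 1% Triton X-100) were immunoblotted after 10% SDS-PAGE.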"}},
  "note": "Ends that are not written are not given here.",
  "data": [
    {"compound": "Cc1ncsc1-c1ccc(CNC(=O)[C@@H]2C[C@@H](O)CN2C(=O)[C@@H](NC(=O)COCCOCCOCCNC(=O)C[C@@H]2N=C(c3ccc(Cl)cc3)c3c(sc(C)c3C)-n3c(C)nnc32)C(C)(C)C)cc1", "note": "[MZ1]", "values": [
      {"measurement": "degradation of full-length BRD4 protein", "setting": "BRD4", "result": "induced the degradation of full-length BRD4 protein as effectively as TAT-PiET-PROTAC (10 μM)"}
    ]},
    {"compound": "TAT-PiET-PROTAC: PROTAC-modified TAT-PiET: VHL ligand peptide joined by AHX to the C-terminus (YGRKKRRQRRRRNQKFKCGE; not fully specified (C-terminus))", "values": [
      {"measurement": "resensitization of tamoxifen-resistant MCF7 cells to tamoxifen", "setting": "[1]", "result": "resensitized"},
      {"measurement": "sensitivity of tamoxifen-resistant T47D cells to tamoxifen", "setting": "[2]", "result": "became sensitive to tamoxifen"},
      {"measurement": "mRNA levels of BRD4 or JMJD6, MDA-MB-231 (culture cells or xenografts)", "setting": "[3]", "result": "did not affect"},
      {"measurement": "c-Myc, N-myc, and CCND1 mRNA and protein levels in MDA-MB-231 cell-derived xenografts", "setting": "[4]", "result": "significant decrease"},
      {"measurement": "degradation of BRD4 and JMJD6 in MDA-MB-231 cell-derived xenografts", "setting": "[4]; immunoblot", "result": "induced the degradation of BRD4 and JMJD6 in xenografts"},
      {"measurement": "mRNA levels of BRD4 or JMJD6, MCF7 (culture cells or xenografts)", "setting": "[5]", "result": "did not affect"},
      {"measurement": "c-Myc, N-myc, and CCND1 mRNA and protein levels in MCF7 cell-derived xenografts", "setting": "[6]", "result": "significant decrease"},
      {"measurement": "degradation of BRD4 and JMJD6 in MCF7 cell-derived xenografts", "setting": "[6]; immunoblot", "result": "induced the degradation of BRD4 and JMJD6 in xenografts"}
    ]},
    {"compound": "YGRKKRRQRRRRNQKFKCGE [TAT-PiET]", "values": [
      {"measurement": "resensitization of tamoxifen-resistant MCF7 cells to tamoxifen", "setting": "[1]", "result": "resensitized"},
      {"measurement": "sensitivity of tamoxifen-resistant T47D cells to tamoxifen", "setting": "[2]", "result": "became sensitive to tamoxifen"},
      {"measurement": "mRNA levels of BRD4 or JMJD6, MDA-MB-231 (culture cells or xenografts)", "setting": "[3]", "result": "did not affect"},
      {"measurement": "c-Myc, N-myc, and CCND1 mRNA and protein levels in MDA-MB-231 cell-derived xenografts", "setting": "[4]", "result": "significant decrease"},
      {"measurement": "mRNA levels of BRD4 or JMJD6, MCF7 (culture cells or xenografts)", "setting": "[5]", "result": "did not affect"},
      {"measurement": "c-Myc, N-myc, and CCND1 mRNA and protein levels in MCF7 cell-derived xenografts", "setting": "[6]", "result": "significant decrease"}
    ]}
  ]
}
